Results taken from ChEMBL document CHEMBL4145697, “Replacement of a Naphthalene Scaffold in Kelch-like ECH-Associated Protein 1 (KEAP1)/Nuclear Factor (Erythroid-derived 2)-like 2 (NRF2) Inhibitors” (J Med Chem, 2018).
In brackets after ≈: the same amount, converted by molar mass. Values belong to the compound of their own block, whether it stands above or below them. Activity calls are given as the source filed them. No cut-off for these calls is given here.

What was measured:
Keap1/Nrf2 = Keap1/Nrf2 (Homo sapiens, UniProt Q14145); assay: Inhibition of Keap1 Kelch domain (unknown origin) /Nrf2 (unknown origin) interaction using fluorescein-labeled 9-mer peptide containing NRF2 Neh2 domain ETGE motif by fluorescence anisotropy assay; assay type: protein assay
[1] = Kinetic solubility in pH 7.4 incubated for 1 hr by HPLC method; assay type: physicochemical; details: buffer, read-out: Kinetic_solubility
[2] = Stability in mouse liver microsomes assessed as compound remaining level at 200 uM incubated for 20 mins by LC-MS method; assay type: ADME, microsome; details: read-out: Stability
Salmonella typhimurium [3] = assay: Cytotoxicity in Salmonella typhimurium TA98 at 1.5 to 1000 ug/well; assay type: organism-based; details: salmonella enterica subsp. enterica serovar typhimurium
Outline: (§1)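 Mini-Ames plate incorporation; compounds dissolved in DMSO, tested at 1.5–1000 µg/well with and without Aroclor 1254-induced rat liver S9, alongside solvent and positive controls. Cells in top agar over minimal glucose agar; triplicate wells (vehicle sextuplicate), 37 ± 2 °C for 48–72 h. Cytotoxicity scored as fewer revertants per well and/or thinning or loss of background lawn relative to negative control.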

Salmonella typhimurium [4] = assay: Cytotoxicity in Salmonella typhimurium TA100 at 1.5 to 1000 ug/well; assay type: organism-based; details: salmonella enterica subsp. enterica serovar typhimurium; outline: as §1
Salmonella typhimurium [5] = assay: Cytotoxicity in Salmonella typhimurium TA1535 at 1.5 to 1000 ug/well; assay type: organism-based; details: salmonella enterica subsp. enterica serovar typhimurium; outline: as §1
Salmonella typhimurium [6] = assay: Cytotoxicity in Salmonella typhimurium TA1537 at 1.5 to 1000 ug/well; assay type: organism-based; details: salmonella enterica subsp. enterica serovar typhimurium; outline: as §1
Escherichia coli = assay: Cytotoxicity in Escherichia coli WP2 uvrA (pKM101) at 1.5 to 1000 ug/well; assay type: organism-based; details: in vivo; outline: as §1
Salmonella typhimurium [7] = assay: Mutagenicity in Salmonella typhimurium TA98 assessed as increase in number of revertant colonies at 1.5 to 1000 ug/well in presence of rat liver S9 fractions incubated for 48 to 72 hrs; assay type: toxicity, organism-based; details: salmonella enterica subsp. enterica serovar typhimurium
Outline: (§2)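 Reverse mutation at histidine locus in top agar (0.6% agar, 0.5% NaCl, histidine/biotin) with Aroclor 1254-induced rat liver S9 mix; DMSO vehicle, doses 1.5–1000 µg/well. Plated in triplicate wells (vehicle sextuplicate) on minimal glucose agar, 37 ± 2 °C for 48–72 h. Revertant colonies counted manually; fold-change over DMSO, p-values by two-tailed t-test.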

Salmonella typhimurium [8] = assay: Mutagenicity in Salmonella typhimurium TA100 assessed as increase in number of revertant colonies at 1.5 to 1000 ug/well in presence of rat liver S9 fractions incubated for 48 to 72 hrs; assay type: toxicity, organism-based; details: salmonella enterica subsp. enterica serovar typhimurium; outline: as §2
[9] = Lipophilicity, log D of the compound; assay type: physicochemical; details: octanol/water
[10] = Stability in human liver microsomes assessed as compound remaining level at 1 uM incubated for 20 mins by LC-MS method
[11] = Stability in mouse liver microsomes assessed as compound remaining level at 1 uM incubated for 20 mins by LC-MS method
[12] = target: Kelch-like ECH-associated protein 1 (Homo sapiens, UniProt Q14145); assay: Binding affinity to Keap1 Kelch domain (unknown origin) by surface plasmon resonance assay
[13] = target: T1, Keap1/Nrf2 (Homo sapiens) (UniProt Q16236+Q14145); assay: Inhibition of Keap1/Nrf2 interaction in human HaCaT cells assessed as increase in NRF2 nuclear accumulation at 10 uM incubated for 6 hrs by immunoblot assay; assay type: cell-based
[14] = target: T1, Keap1/Nrf2 (Homo sapiens); assay: Inhibition of Keap1/Nrf2 interaction in human HaCaT cells assessed as increase in NRF2 nuclear accumulation at 10 uM incubated for 24 hrs by immunoblot assay; assay type: cell-based
[15] = target: T1, Keap1/Nrf2 (Homo sapiens); assay: Inhibition of Keap1/Nrf2 interaction in human HaCaT cells assessed as increase in HMOX1 gene expression at 10 uM incubated for 6 hrs by qPCR method; assay type: cell-based
[16] = target: T1, Keap1/Nrf2 (Homo sapiens); assay: Inhibition of Keap1/Nrf2 interaction in human HaCaT cells assessed as increase in GCLM gene expression at 10 uM incubated for 6 hrs by qPCR method; assay type: cell-based
[17] = target: T1, Keap1/Nrf2 (Homo sapiens); assay: Inhibition of Keap1/Nrf2 interaction in human HaCaT cells assessed as increase in GCLC gene expression at 10 uM incubated for 6 hrs by qPCR method; assay type: cell-based
[18] = target: T1, Keap1/Nrf2 (Homo sapiens); assay: Inhibition of Keap1/Nrf2 interaction in human HaCaT cells assessed as increase in NQO1 gene expression at 10 uM incubated for 24 hrs by qPCR method; assay type: cell-based
[19] = target: T1, Keap1/Nrf2 (Homo sapiens); assay: Inhibition of Keap1/Nrf2 interaction in human HaCaT cells assessed as increase in HMOX1 gene expression at 10 uM incubated for 24 hrs by qPCR method; assay type: cell-based
[20] = target: T1, Keap1/Nrf2 (Homo sapiens); assay: Inhibition of Keap1/Nrf2 interaction in human HaCaT cells assessed as increase in GCLM gene expression at 10 uM incubated for 24 hrs by qPCR method; assay type: cell-based
[21] = target: T1, Keap1/Nrf2 (Homo sapiens); assay: Inhibition of Keap1/Nrf2 interaction in human HaCaT cells assessed as increase in GCLC gene expression at 10 uM incubated for 24 hrs by qPCR method; assay type: cell-based
[22] = target: T1, Keap1/Nrf2 (Homo sapiens); assay: Inhibition of Keap1/Nrf2 interaction in human HaCaT cells assessed as increase in NQO1 gene expression at 10 uM incubated for 6 hrs by qPCR method; assay type: cell-based
HaCaT [23] = assay: Effect on SOD2 gene expression in human HaCaT cells at 10 uM incubated for 6 hrs by qPCR method; assay type: ADME, cell-based
HaCaT [24] = assay: Effect on SOD2 gene expression in human HaCaT cells at 10 uM incubated for 24 hrs by qPCR method; assay type: ADME, cell-based
[25] = target: T1, Keap1/Nrf2 (Homo sapiens); assay: Inhibition of Keap1/Nrf2 interaction in human HaCaT cells assessed as increase in NQO1 protein expression at 10 uM incubated for 6 hrs by Western blot method; assay type: cell-based
Outline: (§3)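 HaCaT cells in DMEM, 10% FBS, 1% antibiotics, treated at 70–80% confluence with 10 μM compound or DMSO for 6 or 24 h in complete medium. Lysates (~40 μg protein) resolved by 10% SDS-PAGE, immunoblotted for NQO1; bands quantified against GAPDH, vehicle set to one arbitrary unit.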

[26] = target: T1, Keap1/Nrf2 (Homo sapiens); assay: Inhibition of Keap1/Nrf2 interaction in human HaCaT cells assessed as increase in NQO1 protein expression at 10 uM incubated for 24 hrs by Western blot method; assay type: cell-based; outline: as §3

Chain of Keap1/Nrf2 (Q16236 whole entry, the tested form may be a part): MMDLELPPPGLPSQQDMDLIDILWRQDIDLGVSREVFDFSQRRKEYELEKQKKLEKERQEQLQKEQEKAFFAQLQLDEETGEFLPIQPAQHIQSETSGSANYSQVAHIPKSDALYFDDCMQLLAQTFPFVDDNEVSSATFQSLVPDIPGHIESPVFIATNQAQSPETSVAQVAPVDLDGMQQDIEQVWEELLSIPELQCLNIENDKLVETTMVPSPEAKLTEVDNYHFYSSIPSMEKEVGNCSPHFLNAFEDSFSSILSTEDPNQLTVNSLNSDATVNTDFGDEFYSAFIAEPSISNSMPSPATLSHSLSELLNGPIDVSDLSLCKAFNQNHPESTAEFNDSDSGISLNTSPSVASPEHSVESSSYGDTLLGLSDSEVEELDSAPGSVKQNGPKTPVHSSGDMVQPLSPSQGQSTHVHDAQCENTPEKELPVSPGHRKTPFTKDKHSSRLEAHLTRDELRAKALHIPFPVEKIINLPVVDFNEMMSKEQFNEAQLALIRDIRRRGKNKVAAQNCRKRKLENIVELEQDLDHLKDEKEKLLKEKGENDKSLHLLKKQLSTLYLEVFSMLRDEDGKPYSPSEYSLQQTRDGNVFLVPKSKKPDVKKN
Chain of Keap1/Nrf2 (Q14145 whole entry, the tested form may be a part): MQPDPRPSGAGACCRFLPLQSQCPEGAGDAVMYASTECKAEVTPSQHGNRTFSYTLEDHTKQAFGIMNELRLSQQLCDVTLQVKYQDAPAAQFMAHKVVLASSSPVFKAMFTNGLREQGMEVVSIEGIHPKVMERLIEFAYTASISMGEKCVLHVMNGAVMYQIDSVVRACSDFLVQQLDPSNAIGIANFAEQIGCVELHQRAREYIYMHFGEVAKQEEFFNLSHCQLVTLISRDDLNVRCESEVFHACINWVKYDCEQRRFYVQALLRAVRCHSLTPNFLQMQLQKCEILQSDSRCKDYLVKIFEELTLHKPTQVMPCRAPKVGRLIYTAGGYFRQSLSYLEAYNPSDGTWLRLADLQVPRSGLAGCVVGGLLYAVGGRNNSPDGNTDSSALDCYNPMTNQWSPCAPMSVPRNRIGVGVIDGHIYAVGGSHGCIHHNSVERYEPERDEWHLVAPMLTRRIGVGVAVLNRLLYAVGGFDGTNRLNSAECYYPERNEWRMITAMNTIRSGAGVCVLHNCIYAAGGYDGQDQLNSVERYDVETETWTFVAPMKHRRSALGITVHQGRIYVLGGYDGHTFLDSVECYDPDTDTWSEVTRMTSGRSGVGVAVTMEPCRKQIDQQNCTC
T1 sequence (Q14145 whole entry, looked up): as the sequence (Q14145 whole entry, the tested form may be a part) above
T1 sequence (Q16236 whole entry, looked up): as the sequence (Q16236 whole entry, the tested form may be a part) above
Chain of Kelch-like ECH-associated protein 1 (Q14145 whole entry, the tested form may be a part): as the sequence (Q14145 whole entry, the tested form may be a part) above

Structure (SMILES): COc1ccc(S(=O)(=O)Nc2ccc(NS(=O)(=O)c3ccc(OC)cc3)c3ccccc23)cc1
solubility kinetic at 1 h [1]: 5.4 µM (≈ 2.69 µg/mL)
remaining at 20 min, 200 µM [2]: 15%

Structure (SMILES): COc1ccc(S(=O)(=O)N(CC=CCN(CC(=O)O)S(=O)(=O)c2ccc(OC)cc2)CC(=O)O)cc1 (mixture of isomers)
IC50 (Keap1/Nrf2): > 25 µM

Structure (SMILES): COc1ccc(S(=O)(=O)N(CC(=O)O)c2ccc(N(CC(=O)O)S(=O)(=O)c3ccc(OC)cc3)c3ccccc23)cc1
Activity (Salmonella typhimurium [3]): Non-Toxic
solubility kinetic at 1 h [1]: 440 µM (≈ 270 µg/mL)
Activity (Salmonella typhimurium [4]): Non-Toxic
Activity (Salmonella typhimurium [5]): Non-Toxic
Activity (Salmonella typhimurium [6]): Non-Toxic
Activity (Escherichia coli): Non-Toxic
Activity (Salmonella typhimurium [7]): Dose-dependent effect
Activity (Salmonella typhimurium [8]): Dose-dependent effect
logD [9]: -1.9
Stability [10]: Stable
Stability [11]: Stable

Structure (SMILES): COc1ccc(S(=O)(=O)N(CC(N)=O)c2ccc(N(CC(N)=O)S(=O)(=O)c3ccc(OC)cc3)c3ccccc23)cc1
solubility kinetic at 1 h [1]: 22 µM (≈ 13.5 µg/mL)
remaining at 20 min, 200 µM [2]: 0%

Structure (SMILES): COc1ccc(S(=O)(=O)Nc2nnc(NS(=O)(=O)c3ccc(OC)cc3)c3ccccc23)cc1
IC50 (Keap1/Nrf2): > 25 µM

Structure (SMILES): COc1ccc(S(=O)(=O)N(CC(=O)O)c2ccc(N(CC(=O)O)S(=O)(=O)c3ccc(OC)cc3)c3[nH]ccc23)cc1
IC50 (Keap1/Nrf2): 1.3 µM

Structure (SMILES): COc1ccc(S(=O)(=O)N(CC(=O)O)c2ccc(N(CC(=O)O)S(=O)(=O)c3ccc(OC)cc3)nc2)cc1
IC50 (Keap1/Nrf2): > 25 µM

Structure (SMILES): COc1ccc(S(=O)(=O)Nc2ccc(NS(=O)(=O)c3ccc(OC)cc3)c3[nH]ccc23)cc1
IC50 (Keap1/Nrf2): > 25 µM

Structure (SMILES): COc1ccc(S(=O)(=O)N(CC(=O)O)c2cnc(N(CC(=O)O)S(=O)(=O)c3ccc(OC)cc3)c3ccccc23)cc1
Activity (Salmonella typhimurium [3]): Non-Toxic
Activity (HaCaT [23]): Non-Toxic
Activity (HaCaT [24]): Non-Toxic
Activity (Salmonella typhimurium [4]): Non-Toxic
Activity (Salmonella typhimurium [5]): Non-Toxic
Activity (Salmonella typhimurium [6]): Non-Toxic
Activity (Escherichia coli): Non-Toxic
logD [9]: -1.7

Further lines, with some results ahead:

IC50 (Keap1/Nrf2): > 25 µM
Structure (SMILES): COc1ccc(S(=O)(=O)Nc2ccc(NS(=O)(=O)c3ccc(OC)cc3)c3ncccc23)cc1

IC50 (Keap1/Nrf2): 0.98 µM
Structure (SMILES): COc1ccc(S(=O)(=O)N(CC(=O)O)c2ccc(N(CC(=O)O)S(=O)(=O)c3ccc(OC)cc3)cc2)cc1

IC50 (Keap1/Nrf2): > 25 µM
Structure (SMILES): COc1ccc(S(=O)(=O)N(CC(=O)O)Cc2ccccc2CN(CC(=O)O)S(=O)(=O)c2ccc(OC)cc2)cc1

IC50 (Keap1/Nrf2): > 25 µM
Structure (SMILES): COc1ccc(S(=O)(=O)N(CC(=O)O)C(=O)c2ccccc2C(=O)N(CC(=O)O)S(=O)(=O)c2ccc(OC)cc2)cc1

IC50 (Keap1/Nrf2): 0.101 µM
Kd [12]: 0.103 µM
inhibition [13]: Active
inhibition [14]: Active
inhibition [15]: inactive
inhibition [16]: Active
inhibition [17]: Active
inhibition [18]: Active
inhibition [19]: inactive
inhibition [20]: Active
inhibition [21]: Active
inhibition [22]: Active
inhibition [25]: Active
inhibition [26]: Active
Structure (SMILES): COc1ccc(S(=O)(=O)N(CC(=O)O)c2ccc(N(CC(=O)O)S(=O)(=O)c3ccc(OC)cc3)c3ncccc23)cc1
Activity (HaCaT [23]): Non-Toxic
Activity (HaCaT [24]): Non-Toxic
